From article PMC8265595 (Neuropharmacology, 2020)
Several values for one entry are separate records, joined by “and”; a condition that tells them apart may be missing. Equal values may be shown once.

Assays:
α1β2γ2 GABAA receptor [1] = target: T1, α1β2γ2 GABAA receptor (Homo sapiens, UniProt P14867+P18507+P47870); test: P4S concentration-response with and without 200 nM zuranolone, Ltk cells; assay type: cell-based; details: for EC50: EC50 of P4S, α1β2γ2, Ltk cells
How it was run: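 Ltk cells stably expressing α1β2γ2; whole-cell patch clamp at −80 mV, n = 11. P4S was applied at 0.1–1000 μM in log steps, with or without a fixed 200 nM test compound. Currents were normalized to the maximum current from a saturating GABA concentration.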

β-band EEG power = test: PharmacoEEG, β-band EEG power and sleep/wake; assay type: in vivo; details: rat; for sleep time: p < 0.05
How it was run: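 Adult male Sprague Dawley rats (n = 7 per group) with implanted epidural EEG screw electrodes and EMG were tested after 2 weeks' recovery. After 1 h baseline, they received test compound (0.3, 3 or 20 mg/kg) or vehicle (30% SBECD) PO, followed by 6 h continuous EEG. Sleep/wake was scored in 10 s epochs from EEG/EMG and checked by a blinded expert. Analysis used one-way ANOVA and two-way repeated-measures ANOVA vs vehicle.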

8 cardiac ion channels = details: ref Martinez-Botella et al., 2017; cited from earlier work
[2] = test system: transient receptor potential cation channel subfamily V member 1 receptor; details: 10 μM; ref Martinez-Botella et al., 2017; cited from earlier work
[3] = target: human recombinant α1β1γ2 GABAA receptor (Homo sapiens, UniProt P14867+P18505); test: Two electrode voltage clamp, α1β1γ2 in Xenopus oocytes; assay type: cell-based
How it was run: (§1)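 Xenopus oocytes expressing subunit cDNA; two-electrode voltage clamp at −80 mV, 18 °C, superfused with OR2 medium pH 7.4. Submaximal GABA given alone for 15 s, then co-applied with test compound at half-log steps 0.1–10 μM (0.3% DMSO). GABA: 10 μM for α1β1γ2, 3 μM for α6β3δ. n = 3 cells per concentration. Potentiation = peak amplitude with test compound / GABA alone ×100.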

[4] = target: human recombinant α2β2γ2 GABAA receptor (Homo sapiens, UniProt P47869+P47870); test: Whole cell patch clamp, GABA-evoked currents, α2β2γ2 in Ltk cells; assay type: cell-based
How it was run: (§2)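 Whole-cell patch clamp at −80 mV in Ltk cells (stable α1β2γ2, n = 7; α2β2γ2, n = 3) or CHO cells (transient α4β3δ, n = 6). Each cell received test compound (0.1% DMSO) sequentially at 0.01–10 μM, 30 s before each 2 s pulse of 2 μM GABA. Gravity-fed perfusion, exchange within 300–500 ms. For δ-containing cells, DS-2 was applied at the end to confirm δ expression. Potentiation = peak ratio ×100.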

glycine = details: 10 μM, ref Martinez-Botella et al., 2017; cited from earlier work
α1β2γ2 GABAA receptor [5] = target: T1, α1β2γ2 GABAA receptor; test: Synergy with diazepam, α1β2γ2 in Ltk cells, isobolographic analysis; assay type: cell-based; details: for concentration applied alone required to reach 150% effect level: α1β2γ2, isobologram
[6] = target: human recombinant α3β3γ2 GABAA receptor (Homo sapiens, UniProt P28472+P34903); test: IonWorks Barracuda patch clamp, α3β3γ2 in HEK cells; assay type: cell-based
How it was run: (§3)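 HEK cells stably expressing human receptors; automated perforated-patch whole-cell recording at −70 mV. Extracellular buffer pH 7.4; KCl-based intracellular solution pH 7.2. Submaximal GABA applied alone, then co-applied with test compound at half-log steps 0.01–30 μM (0.3% DMSO, 0.02% Cremophor); n = 4 per concentration. GABA: 5 μM α1β3γ2, 2 μM α2β3γ2, 12.5 μM α3β3γ2, 2 μM α5β3γ2. Potentiation = peak with test compound / peak with GABA alone ×100.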

α4β3δ GABAA receptor [7] = target: T2, α4β3δ GABAA receptor (Homo sapiens, UniProt P28472+P48169); test: Whole cell patch clamp, GABA-evoked currents, α4β3δ in CHO cells; assay type: cell-based
How it was run: as §2

[8] = target: human recombinant α2β3γ2 GABAA receptor (Homo sapiens, UniProt P28472+P47869); test: IonWorks Barracuda patch clamp, α2β3γ2 in HEK cells; assay type: cell-based
How it was run: as §3

[9] = target: human recombinant α6β3δ GABAA receptor (Homo sapiens, UniProt P28472+Q16445); test: Two electrode voltage clamp, α6β3δ in Xenopus oocytes; assay type: cell-based
How it was run: as §1

sigma = details: 10 μM, ref Martinez-Botella et al., 2017; cited from earlier work
[10] = test system: 22 nuclear hormone receptors; details: ref Martinez-Botella et al., 2017; cited from earlier work
[11] = Brain and plasma pharmacokinetics after single IP or PO dose; assay type: in vivo, mouse; details: for time of maximum plasma concentration (Cmax) post dose: CD1 mouse; for Cmax / bioavailability: male, CD-1, mouse, plasma, 10 mg/kg
How it was run: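 Adult male CD-1 mice received a single 10 mg/kg dose: IP in 15% HP-β-CD or PO in 30% SBECD. Sampling: IP at 0.5–8 h (n = 2 per time point); PO at 0.167–12 h (n = 3 per time point). Plasma (K2 EDTA) and snap-frozen brain were collected. Brain was homogenized in 3 vol PBS, extracted by acetonitrile precipitation with internal standard, and assayed by LC-MS/MS (C18, water:methanol gradient, positive MRM). Brain:plasma ratio from a single point at 1 h.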

PTZ-induced seizures = test: Pentylenetetrazole-induced seizures; assay type: in vivo, mouse; details: vehicle 751 ± 67 s
[12] = Plasma and brain concentrations in PTZ behavioral study; assay type: in vivo; details: mouse, between 0.3 and 1 mg/kg PO
How it was run: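 Plasma and brain were collected from a subset of PTZ-study mice plus satellite PK mice (n = 3–4 per dose) after PO dosing. Brain was homogenized in 3 vol PBS, extracted by acetonitrile protein precipitation with internal standard, and quantified by LC-MS/MS against a spiked calibration curve.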

[13] = test system: other ion channel and hormone receptors, including AMPA and NMDA; details: ref Martinez-Botella et al., 2017; cited from earlier work
dentate granule cells = test: Acute hippocampal slice recording, tonic current and sIPSCs after washout; assay type: cell-based, mouse; details: for tonic current density: 15 min pre-incubation, 30–50 min wash; for sIPSC amplitude / sIPSC decay: after 30–50 min wash
How it was run: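 Acute brain slices from postnatal day 21 C57 mice were held in a holding chamber with 0.1 or 1 μM test compound for 15 min. They were then perfused (2 mL/min) with oxygenated ACSF for 30–50 min before whole-cell patch clamp of dentate granule cells (n = 6–7). Tonic current is the baseline shift with 100 μM picrotoxin, divided by capacitance. sIPSCs were inspected visually and only single-peak events were kept.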

[14] = target: human recombinant α5β3γ2 GABAA receptor (Homo sapiens, UniProt P28472+P31644); test: IonWorks Barracuda patch clamp, α5β3γ2 in HEK cells; assay type: cell-based
How it was run: as §3

α4β3δ GABAA receptor [15] = target: T2, α4β3δ GABAA receptor; test: Synergy with diazepam, α4β3δ in CHO cells; assay type: cell-based
[16] = target: human recombinant α1β3γ2 GABAA receptor (Homo sapiens, UniProt P14867+P28472); test: IonWorks Barracuda patch clamp, α1β3γ2 in HEK cells; assay type: cell-based
How it was run: as §3

[17] = Phase 1, healthy volunteers, ref Hoffmann et al., 2019, cited from earlier work
[18] = Plasma concentrations in rats designated for pharmacokinetic analysis; assay type: in vivo; details: rat, po
α1β2γ2 GABAA receptor [19] = target: T1, α1β2γ2 GABAA receptor; test: Whole cell patch clamp, GABA-evoked currents, α1β2γ2 in Ltk cells; assay type: cell-based
How it was run: as §2

T1 sequence (P14867 28-456): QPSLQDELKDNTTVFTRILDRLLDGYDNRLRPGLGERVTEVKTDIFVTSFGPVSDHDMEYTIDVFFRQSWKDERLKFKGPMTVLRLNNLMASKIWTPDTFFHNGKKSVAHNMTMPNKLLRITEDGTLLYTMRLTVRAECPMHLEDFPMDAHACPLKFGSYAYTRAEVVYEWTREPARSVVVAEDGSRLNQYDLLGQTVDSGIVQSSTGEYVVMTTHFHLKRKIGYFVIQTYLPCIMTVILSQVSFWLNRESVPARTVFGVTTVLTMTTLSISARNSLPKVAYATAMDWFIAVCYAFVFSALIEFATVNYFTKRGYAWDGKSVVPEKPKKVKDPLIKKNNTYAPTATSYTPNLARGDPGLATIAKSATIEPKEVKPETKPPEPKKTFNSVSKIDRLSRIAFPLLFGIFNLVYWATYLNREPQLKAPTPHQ
T1 sequence (P47870 25-512 limits assumed): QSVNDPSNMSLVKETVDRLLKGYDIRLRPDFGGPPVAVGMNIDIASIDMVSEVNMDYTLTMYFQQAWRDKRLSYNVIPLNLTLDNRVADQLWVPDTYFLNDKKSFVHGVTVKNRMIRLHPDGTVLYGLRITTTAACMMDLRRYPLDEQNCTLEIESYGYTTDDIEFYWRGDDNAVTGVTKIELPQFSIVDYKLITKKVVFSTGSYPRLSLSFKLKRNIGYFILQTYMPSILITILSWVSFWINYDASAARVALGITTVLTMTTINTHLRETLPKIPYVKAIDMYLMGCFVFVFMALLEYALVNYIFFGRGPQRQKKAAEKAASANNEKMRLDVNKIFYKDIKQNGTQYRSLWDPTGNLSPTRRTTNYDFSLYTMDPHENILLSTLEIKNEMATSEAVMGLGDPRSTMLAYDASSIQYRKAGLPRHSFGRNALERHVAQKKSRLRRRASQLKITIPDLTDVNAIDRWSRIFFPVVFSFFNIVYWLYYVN
T1 sequence (P18507 40-475): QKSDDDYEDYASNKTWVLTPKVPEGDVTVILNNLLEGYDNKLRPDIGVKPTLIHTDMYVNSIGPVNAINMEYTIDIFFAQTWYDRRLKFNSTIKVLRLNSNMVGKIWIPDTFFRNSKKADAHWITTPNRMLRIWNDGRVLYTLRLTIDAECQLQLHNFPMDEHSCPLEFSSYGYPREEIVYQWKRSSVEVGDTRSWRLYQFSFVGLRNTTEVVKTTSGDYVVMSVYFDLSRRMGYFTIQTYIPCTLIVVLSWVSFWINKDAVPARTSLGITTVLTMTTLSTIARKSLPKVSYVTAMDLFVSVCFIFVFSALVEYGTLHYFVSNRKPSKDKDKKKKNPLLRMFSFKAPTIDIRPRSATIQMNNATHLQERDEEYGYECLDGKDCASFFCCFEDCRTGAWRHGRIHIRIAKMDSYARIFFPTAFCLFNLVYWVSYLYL
T2 sequence (P48169 36-554): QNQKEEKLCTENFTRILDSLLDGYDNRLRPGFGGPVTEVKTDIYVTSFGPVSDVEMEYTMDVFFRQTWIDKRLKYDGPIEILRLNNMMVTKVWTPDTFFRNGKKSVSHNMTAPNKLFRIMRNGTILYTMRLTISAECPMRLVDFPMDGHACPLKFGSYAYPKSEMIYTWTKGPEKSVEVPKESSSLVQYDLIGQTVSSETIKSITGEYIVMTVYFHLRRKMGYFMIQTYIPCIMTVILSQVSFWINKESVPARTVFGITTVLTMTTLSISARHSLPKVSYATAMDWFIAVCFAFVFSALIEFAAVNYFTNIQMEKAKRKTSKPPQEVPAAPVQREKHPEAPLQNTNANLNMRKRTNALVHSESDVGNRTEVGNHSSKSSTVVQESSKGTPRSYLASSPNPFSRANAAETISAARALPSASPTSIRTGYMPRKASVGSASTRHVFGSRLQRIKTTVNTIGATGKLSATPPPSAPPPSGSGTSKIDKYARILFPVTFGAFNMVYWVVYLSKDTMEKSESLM
T2 sequence (P28472 26-473): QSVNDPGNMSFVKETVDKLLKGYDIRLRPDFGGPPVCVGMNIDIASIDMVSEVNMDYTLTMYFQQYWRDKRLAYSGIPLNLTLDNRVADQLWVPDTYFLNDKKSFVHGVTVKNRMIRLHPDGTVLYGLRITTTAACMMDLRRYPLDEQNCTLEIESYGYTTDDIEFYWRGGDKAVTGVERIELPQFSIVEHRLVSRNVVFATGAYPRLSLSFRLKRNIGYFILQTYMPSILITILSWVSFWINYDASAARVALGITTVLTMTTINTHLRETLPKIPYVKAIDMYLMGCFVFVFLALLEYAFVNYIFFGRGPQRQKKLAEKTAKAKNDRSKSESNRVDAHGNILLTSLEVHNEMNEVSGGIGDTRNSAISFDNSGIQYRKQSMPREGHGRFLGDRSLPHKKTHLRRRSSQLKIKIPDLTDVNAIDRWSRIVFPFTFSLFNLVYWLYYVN
T2 sequence (O14764 17-452 partner limits assumed): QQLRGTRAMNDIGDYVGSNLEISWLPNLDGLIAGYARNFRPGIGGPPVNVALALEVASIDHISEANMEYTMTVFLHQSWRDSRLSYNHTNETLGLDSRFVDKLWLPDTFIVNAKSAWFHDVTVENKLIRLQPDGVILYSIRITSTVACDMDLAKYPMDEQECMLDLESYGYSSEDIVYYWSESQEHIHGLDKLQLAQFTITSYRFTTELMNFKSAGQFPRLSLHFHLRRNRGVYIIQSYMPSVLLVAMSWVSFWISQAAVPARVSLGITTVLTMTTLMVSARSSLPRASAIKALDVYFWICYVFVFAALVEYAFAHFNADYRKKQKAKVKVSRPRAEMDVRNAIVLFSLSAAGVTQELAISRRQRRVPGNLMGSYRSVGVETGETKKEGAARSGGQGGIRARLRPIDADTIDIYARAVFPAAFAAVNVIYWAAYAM
Chain of human recombinant α1β3γ2 GABAA receptor (P14867 28-456): as the sequence (P14867 28-456) above
Chain of human recombinant α1β3γ2 GABAA receptor (P28472 26-473): as the sequence (P28472 26-473) above
Chain of human recombinant α1β3γ2 GABAA receptor (P18507 40-475 partner): as the sequence (P18507 40-475) above
Chain of human recombinant α5β3γ2 GABAA receptor (P31644 32-462): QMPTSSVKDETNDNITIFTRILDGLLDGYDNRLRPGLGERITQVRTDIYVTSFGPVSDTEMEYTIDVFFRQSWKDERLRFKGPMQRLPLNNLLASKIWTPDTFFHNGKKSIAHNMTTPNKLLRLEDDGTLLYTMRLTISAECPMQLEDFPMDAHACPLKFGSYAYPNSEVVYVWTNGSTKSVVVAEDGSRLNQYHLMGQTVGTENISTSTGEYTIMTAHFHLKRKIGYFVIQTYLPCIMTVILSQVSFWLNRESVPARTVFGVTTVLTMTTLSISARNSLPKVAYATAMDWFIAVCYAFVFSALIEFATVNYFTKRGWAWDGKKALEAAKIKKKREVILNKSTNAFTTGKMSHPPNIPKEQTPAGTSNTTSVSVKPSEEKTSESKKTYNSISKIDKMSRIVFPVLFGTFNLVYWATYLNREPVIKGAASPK
Chain of human recombinant α5β3γ2 GABAA receptor (P28472 26-473): as the sequence (P28472 26-473) above
Chain of human recombinant α5β3γ2 GABAA receptor (P18507 40-475 partner): as the sequence (P18507 40-475) above
Chain of human recombinant α3β3γ2 GABAA receptor (P34903 29-492): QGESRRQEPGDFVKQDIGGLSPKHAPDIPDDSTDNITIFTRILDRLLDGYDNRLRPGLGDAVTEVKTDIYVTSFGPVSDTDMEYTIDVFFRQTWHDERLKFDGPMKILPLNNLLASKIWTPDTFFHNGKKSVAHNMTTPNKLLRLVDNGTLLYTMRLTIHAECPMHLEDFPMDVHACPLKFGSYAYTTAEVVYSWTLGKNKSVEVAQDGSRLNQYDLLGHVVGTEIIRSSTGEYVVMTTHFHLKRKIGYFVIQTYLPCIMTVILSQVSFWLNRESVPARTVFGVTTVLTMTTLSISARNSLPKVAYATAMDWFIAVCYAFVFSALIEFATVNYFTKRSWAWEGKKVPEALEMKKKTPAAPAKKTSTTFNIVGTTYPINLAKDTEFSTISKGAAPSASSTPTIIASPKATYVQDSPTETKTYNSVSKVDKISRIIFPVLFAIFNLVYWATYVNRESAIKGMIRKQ
Chain of human recombinant α3β3γ2 GABAA receptor (P28472 26-473): as the sequence (P28472 26-473) above
Chain of human recombinant α3β3γ2 GABAA receptor (P18507 40-475 partner): as the sequence (P18507 40-475) above
Chain of human recombinant α2β2γ2 GABAA receptor (P47869 29-451): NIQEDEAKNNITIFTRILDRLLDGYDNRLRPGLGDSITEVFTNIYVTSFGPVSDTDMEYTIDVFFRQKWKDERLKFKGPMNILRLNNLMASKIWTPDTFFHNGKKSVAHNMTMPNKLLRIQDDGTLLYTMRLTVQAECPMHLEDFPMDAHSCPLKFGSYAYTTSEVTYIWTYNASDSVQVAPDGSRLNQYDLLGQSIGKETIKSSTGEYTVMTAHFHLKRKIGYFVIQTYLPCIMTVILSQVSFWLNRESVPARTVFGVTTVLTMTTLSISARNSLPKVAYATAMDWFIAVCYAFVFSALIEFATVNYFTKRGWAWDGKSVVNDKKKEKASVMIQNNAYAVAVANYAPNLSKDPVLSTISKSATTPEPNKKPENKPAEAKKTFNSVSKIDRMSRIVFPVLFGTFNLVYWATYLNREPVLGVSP
Chain of human recombinant α2β2γ2 GABAA receptor (P47870 25-512 limits assumed): as the sequence (P47870 25-512 limits assumed) above
Chain of human recombinant α2β2γ2 GABAA receptor (P18507 40-475 partner): as the sequence (P18507 40-475) above
Chain of human recombinant α2β3γ2 GABAA receptor (P47869 29-451): as the sequence (P47869 29-451) above
Chain of human recombinant α2β3γ2 GABAA receptor (P28472 26-473): as the sequence (P28472 26-473) above
Chain of human recombinant α2β3γ2 GABAA receptor (P18507 40-475 partner): as the sequence (P18507 40-475) above

Compound: O=S(=O)(O)C1CCNCC1 [P4S, piperidine-4-sulphonic acid]
- EC50 (α1β2γ2 GABAA receptor [1]; P4S alone): 45000 nM and 44500 nM
- EC50 (α1β2γ2 GABAA receptor [1]; with 200 nM zuranolone): 25200 nM
- Emax of P4S (α1β2γ2 GABAA receptor [1]; P4S alone, normalized to maximum current evoked by saturating GABA (100 μM)): 25%

Compound: C[C@@]1(O)CC[C@H]2[C@H](CC[C@@H]3[C@@H]2CC[C@]2(C)[C@@H](C(=O)Cn4cc(C#N)cn4)CC[C@@H]32)C1 [zuranolone, 3α-Hydroxy-3β-methyl-21-(4-cyano-1H-pyrazol-1’-yl)-19-nor-5β-pregnan-20-one]
- sleep or wake time (β-band EEG power; 0.3 mg/kg PO): No changes in sleep or wake time
- β-band EEG power relative to vehicle (β-band EEG power; 0.3 mg/kg PO, p = 0.58): did not elicit a significant increase
- time of β-band EEG power peak post dose (β-band EEG power; 3 mg/kg PO): approximately 0.5 h
- β-band EEG power at one hour vs vehicle (β-band EEG power; 3 mg/kg PO, p < 0.0005): significantly greater than vehicle
- sleep time (β-band EEG power; 3 mg/kg PO): increased sleep time during the first hour
- time of β-band EEG power peak (β-band EEG power; 20 mg/kg PO): ≤ 30 min
- sleep time (β-band EEG power; 20 mg/kg PO): increased time spent in sleep during all three hours
- β-band EEG power at one hour vs vehicle (β-band EEG power; 20 mg/kg PO, p = 0.79): not significantly different from vehicle
- effects at 8 cardiac ion channels (8 cardiac ion channels): no significant effects
- antagonist activity [2]: 96%
- EC50 [3]: 1260 nM
- EC50 [4]: 184 nM
- inhibition of radioligand binding (glycine): 57%
- EC50 (α1β2γ2 GABAA receptor [5]): 844 nM
- concentration required to potentiate the current greater than 150% (α1β2γ2 GABAA receptor [5]; α1β2γ2, coapplied with 100 nM DZP): 10 nM
- interaction of zuranolone and DZP by isobolographic analysis (α1β2γ2 GABAA receptor [5]; α1β2γ2, coapplied zuranolone and DZP): synergistically
- maximal potentiation (α1β2γ2 GABAA receptor [5]; α1β2γ2, in the presence of 100 nM DZP): 1084%
- concentration applied alone required to reach 150% effect level (α1β2γ2 GABAA receptor [5]): 315 nM
- maximal potentiation (α1β2γ2 GABAA receptor [5]; α1β2γ2, without DZP): 511%
- EC50 [6]: 293 nM
- Emax ([6]; HEK293): 291%
- EC50 (α4β3δ GABAA receptor [7]): 118 nM
- Emax (α4β3δ GABAA receptor [7]; CHO): 556%
- EC50 [8]: 516 nM
- EC50 [9]: 780 nM
- inhibition of radioligand binding (sigma): 87%
- effects at 22 nuclear hormone receptors [10]: no significant effects
- time of maximum plasma concentration (Cmax) post dose ([11]; 10 mg/kg IP): 30 min
- time of maximum plasma concentration (Cmax) post dose ([11]; 10 mg/kg PO): 30 min
- Cmax ([11]; ip): 3200 ng/mL
- bioavailability ([11]; ip): 89%
- Cmax ([11]; po): 1340 ng/mL
- bioavailability ([11]; po): 62%
- latency to tonic seizures (PTZ-induced seizures; mouse, 0.3 mg/kg PO, non-significant trend (p = 0.06)): 1033 ± 179 s
- latency to tonic seizures (PTZ-induced seizures; mouse, 1, 3, and 10 mg/kg PO, 60 min prior to 120 mg/kg PTZ): ≥ 1688 ± 56 s
- brain concentrations [12]: 60 to 143 ng/g
- selectivity for GABAA receptors vs other ion channel and hormone receptors [13]: selective
- tonic current density (dentate granule cells; 0.1 μM): 2.48 ± 0.7 pA/pF
- sIPSC amplitude (dentate granule cells; 0.1 μM): 99 ± 26 pA
- sIPSC decay (dentate granule cells; 0.1 μM): 10 ± 1 ms
- tonic current density (dentate granule cells; 1 μM): 5.55 ± 1.3 pA/pF
- sIPSC amplitude (dentate granule cells; 1 μM): 57 ± 7 pA
- sIPSC decay (dentate granule cells; 1 μM): 24 ± 4 ms
- sIPSC frequency (dentate granule cells; following zuranolone exposure): no change
- EC50 [14]: 298 nM
- Emax ([14]; HEK293): 534%
- EC50 (α4β3δ GABAA receptor [15]): 135 nM
- EC50 [16]: 390 nM
- Emax ([16]; HEK293): 684%
- tolerability ([17]; oral administration): generally well tolerated
- pharmacokinetics following oral administration [17]: predictable pharmacokinetics
- concentration at 60 min ([18]; 0.3 mg/kg): 22 ng/mL
- concentration at 60 min ([18]; 3 mg/kg): 301 ng/mL
- concentration at 60 min ([18]; 20 mg/kg): 1470 ng/mL
- EC50 (α1β2γ2 GABAA receptor [19]): 430 nM

Compound: CN1C(=O)CN=C(c2ccccc2)c2cc(Cl)ccc21 [DZP, diazepam, reference compound]
- enhancement of GABA currents (α1β2γ2 GABAA receptor [5]; 100 nM DZP alone, α1β2γ2, 2 μM GABA): 104%
- concentration applied alone required to reach 150% effect level (α1β2γ2 GABAA receptor [5]): 360 nM
- potentiation of current when applied alone (α4β3δ GABAA receptor [15]; α4β3δ, DZP alone): did not potentiate
